The results in this text go back to ChEMBL document CHEMBL1255287, “Induction of L1 and L2 beta-lactamase production in Stenotrophomonas maltophilia is dependent on an AmpR-type regulator” (2008).

Values after ≈ are worked out from the molar mass of the structure shown. Active and inactive are the calls of the source. The calls are words filed in the database; no cut-off is given here.

Experiment [1] relates to Stenotrophomonas maltophilia. Nature of the experiment: Induction of beta-lactamase L2 expression in Stenotrophomonas maltophilia K279a at 5 to 20 mg/L after 2 hrs […]. It counts as functional, organism-based. In a few lines:
(§1)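 Cells at OD600 0.4 grown 2 h with inducer at the stated concentration. Nitrocefin-hydrolysing activity measured in cell extracts, total first, then L2 alone after adding EDTA to 100 μM (inhibits L1). L1 = total − L2. Specific activity divided by that of an identically treated uninduced culture gives fold induction. Mean of three experiments.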

The subject of experiment [2] is Stenotrophomonas maltophilia. Nature of the experiment: Induction of beta-lactamase L1 expression in Stenotrophomonas maltophilia K279a at 5 to 20 mg/L after 2 hrs […]. It counts as functional, organism-based. In a few lines:
as §1

Experiment [3] has as its system Stenotrophomonas maltophilia. Nature of the experiment: Antimicrobial activity against Stenotrophomonas maltophilia K279a harboring -121 frameshift mutation in ampR gene by agar dilution method. It counts as functional. In a few lines:
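MICs by BSAC standard agar dilution on Mueller-Hinton agar against S. maltophilia K279a carrying a frameshift-disrupted ampR (ampRFS); values in mg/liter.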
On the technique in general: Agar dilution tests growth on a series of plates holding different concentrations.

Experiment [4] has as its system Stenotrophomonas maltophilia. Put plainly: Antimicrobial activity against Stenotrophomonas maltophilia K279a expressing beta-lactamase L1 and L2 by agar dilution method. Type of experiment: functional. In a few lines:
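MICs by BSAC standard agar dilution on Mueller-Hinton agar against wild-type K279a and its ampR frameshift derivative.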

For experiment [5], the system named is Stenotrophomonas maltophilia. Nature of the experiment: Induction of beta-lactamase L2 expression in Stenotrophomonas maltophilia M1 mutant assessed as L2 activity at 10 mg/L after 2 hrs by […] method. Type of experiment: functional. In a few lines:
(§2)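 Nutrient broth cultures were grown to OD600 0.4, then exposed to 10 mg/liter imipenem as inducer for 2 h. Uninduced cultures were grown to OD600 0.6. Total nitrocefin-hydrolysing specific activity of cell extracts was read spectrophotometrically, then reassayed after adding EDTA to 100 μM to inhibit L1. Values are percent L1 or L2 of total activity, as means of three experiments.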

The test system of experiment [6] is Stenotrophomonas maltophilia. Put plainly: Induction of beta-lactamase L1 expression in Stenotrophomonas maltophilia M2 mutant assessed as L1 activity at 10 mg/L after 2 hrs by […] method. Type of experiment: functional. In a few lines:
as §2

In experiment [7] the test system is Stenotrophomonas maltophilia. Put plainly: Induction of beta-lactamase L1 expression in Stenotrophomonas maltophilia M1 mutant assessed as L1 activity at 10 mg/L after 2 hrs by […] method. Type of experiment: functional. In a few lines:
as §2

The test system of experiment [8] is Stenotrophomonas maltophilia. Nature of the experiment: Induction of beta-lactamase L2 expression in Stenotrophomonas maltophilia K279a at 0.1 to 0.8 mg/L after 2 hrs […]. Type of experiment: functional, organism-based. In a few lines:
as §1

For experiment [9], the system named is Stenotrophomonas maltophilia. Put plainly: Induction of beta-lactamase L1 expression in Stenotrophomonas maltophilia K279a at 0.1 to 0.8 mg/L after 2 hrs […]. Type of experiment: functional, organism-based. In a few lines:
as §1

The test system of experiment [10] is Stenotrophomonas maltophilia. Put plainly: Induction of beta-lactamase L2 expression in Stenotrophomonas maltophilia M2 mutant assessed as L2 activity at 10 mg/L after 2 hrs by […] method. It counts as functional. In a few lines:
as §2

Consider `CO[C@@]1(NC(=O)Cc2cccs2)C(=O)N2C(C(=O)O)=C(COC(N)=O)CS[C@@H]21`, for which the result in experiment [1] and in experiment [2] was Active.
Turning to `CC1(C)S[C@@H]2[C@H](NC(=O)[C@H](N)c3ccccc3)C(=O)N2[C@H]1C(=O)O` [AMPICILLIN], the results for the MIC in [3] and in experiment [4] were 8 µg/mL and 2050 µg/mL (≈ 5860 µM), respectively.
Consider `CO/N=C(\C(=O)N[C@@H]1C(=O)N2C(C(=O)O)=C(COC(C)=O)CS[C@H]12)c1csc(N)n1` [CEFOTAXIME], for which the figures for the MIC in experiment [3] and in experiment [4] were below 4 µg/mL and 1020 µg/mL (≈ 2250 µM), respectively.
On the same counts, the results for `CC(C)(O/N=C(\C(=O)N[C@@H]1C(=O)N2C(C(=O)[O-])=C(C[n+]3ccccc3)CS[C@H]12)c1csc(N)n1)C(=O)O` [CEFTAZIDIME] are below 4 µg/mL and 128 µg/mL (≈ 234 µM).
As for `C[C@@H](O)[C@H]1C(=O)N2C(C(=O)O)=C(SCCNC=N)C[C@H]12` [IMIPENEM ANHYDROUS], the Activity in [5] amounted to 34%; in experiment [6], 61%; in experiment [7] it was 66%; in experiment [10], 39%. Moreover, the outcome in experiment [8] and in [9] was Active. For the same compound, the MIC (usually the least concentration at which growth counts as inhibited) in experiment [3] is below 4 µg/mL; in experiment [4], 64 µg/mL (≈ 214 µM).
For the compound `C[C@@H](O)[C@H]1C(=O)N2C(C(=O)O)=C(S[C@@H]3CN[C@H](C(=O)N(C)C)C3)[C@H](C)[C@H]12` [MEROPENEM], the results for the MIC in experiment [3] and in experiment [4] were below 4 µg/mL and 64 µg/mL (≈ 167 µM), respectively.
In the case of `CCN1CCN(C(=O)N[C@@H](C(=O)N[C@@H]2C(=O)N3[C@@H]2SC(C)(C)[C@@H]3C(=O)O)c2ccccc2)C(=O)C1=O` [PIPERACILLIN], the MIC was 32 µg/mL in experiment [3] and 2050 µg/mL (≈ 3960 µM) in experiment [4].
